# According to ChEMBL document CHEMBL1122415, “Folate antagonists. 20. Synthesis and antitumor and antimalarial properties of trimetrexate and related 6-[(phenylamino)methyl]-2,4-quinazolinediamines” (1983):
# pIC50: −log10 of the molar value. Values joined by “and” are separate entries in the source; they are usually repeats but may differ in a detail not shown here. Equal values may be shown once.
# Columns and labels:
# Mus musculus [1] = organism: Mus musculus; assay: Daily dose required for 90% parasitaemia in trophozoite induced Plasmodium berghei in 21 mice; type: functional
# How it was run: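 Oral suppressive test in mice against a normal drug-sensitive P. berghei strain. Drug given continuously in the diet for six consecutive days, with doses as free base equivalent. SD90 is the daily dose (mg/kg) giving 90% suppression of parasitemia versus control mice, estimated graphically on semilog paper.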
# Mus musculus [2] = assay: Antimalarial effect against trophozoite-induced Plasmodium berghei in mice (Mus musculus) after subcutaneous administration dose of 640 mg/kg; type: functional
# Mus musculus [3] = assay: Antimalarial effect against trophozoite-induced Plasmodium berghei in mice (Mus musculus) after subcutaneous administration dose of 40 mg/kg; type: functional
# Mus musculus [4] = assay: Antimalarial effect against trophozoite-induced Plasmodium berghei in mice (Mus musculus) after subcutaneous administration dose of 10 mg/kg; type: functional
# Mus musculus [5] = assay: Antimalarial effect against trophozoite-induced Plasmodium berghei in mice (Mus musculus) after subcutaneous administration dose of 160 mg/kg; type: functional
# Mus musculus [6] = assay: Antimalarial effect against trophozoite-induced Plasmodium berghei in mice (Mus musculus) after subcutaneous administration dose of 320 mg/kg; type: functional
# Mus musculus [7] = assay: Antimalarial effect against trophozoite-induced Plasmodium berghei in mice (Mus musculus) after subcutaneous administration dose of 20 mg/kg; type: functional
# L1210 [8] = assay: Molar concentration required to reduce the number of L1210 cells by 50% after incubation for 2 days; type: functional, Mus musculus; settings: read-out: ID50 (the source's name)
# How it was run: (§1)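 L1210 leukemia cells in tissue culture exposed to drug for 2 days. ID50 is the molar concentration that reduces L1210 cell number by 50%. Mithramycin is the reference drug.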
# Plasmodium berghei [9] = assay: Antimalarial effect against trophozoite-induced Plasmodium berghei in mice (Mus musculus) at 20 mg/kg subcutaneous dose; type: functional; settings: 20 mg/kg
# Mus musculus [10] = assay: Antimalarial effect against trophozoite-induced Plasmodium berghei in mice (Mus musculus) after subcutaneous administration dose of 80 mg/kg; 4 survived after 60 days of post infection; type: functional
# Plasmodium berghei [11] = assay: Antimalarial effect against trophozoite-induced Plasmodium berghei in mice (Mus musculus) at 80 mg/kg subcutaneous dose; type: functional
# Plasmodium berghei [12] = assay: Antimalarial effect against trophozoite-induced Plasmodium berghei in mice (Mus musculus) at 40 mg/kg subcutaneous dose; type: functional
# L1210 [13] = assay: Molar concentration required to reduce the number of L1210 cells by 50% after incubation for 2 days (exp 2; type: functional; settings: Mus musculus, L1210, 48 h; read-out: ID50 (the source's name); how it was run: as §1
# Mus musculus [14] = assay: Antimalarial effect against trophozoite-induced Plasmodium berghei in mice (Mus musculus) after subcutaneous administration dose of 2.5 mg/kg; type: functional
# Mus musculus [15] = assay: Antimalarial effect against trophozoite-induced Plasmodium berghei in mice (Mus musculus) after subcutaneous administration dose of 5 mg/kg; type: functional
# Mus musculus [16] = assay: Antimalarial effect against trophozoite-induced Plasmodium berghei in mice (Mus musculus) after subcutaneous administration dose of 160 mg/kg; 4 survived after 60 days of post infection; type: functional
# Plasmodium berghei [17] = assay: Antimalarial effect against trophozoite-induced Plasmodium berghei in mice (Mus musculus) at 5 mg/kg subcutaneous dose; type: functional
# Plasmodium berghei [18] = assay: Antimalarial effect against trophozoite-induced Plasmodium berghei in mice (Mus musculus) after subcutaneous dose of 10 mg/kg; type: functional; settings: 10 mg/kg
# Mus musculus [19] = assay: Antimalarial effect against trophozoite-induced Plasmodium berghei in mice (Mus musculus) after subcutaneous administration dose of 160 mg/kg; 3 survived after 60 days of postinfection; type: functional
# Mus musculus [20] = assay: Antimalarial effect against trophozoite-induced Plasmodium berghei in mice (Mus musculus) after subcutaneous administration dose of 20 mg/kg; 4 survived after 60 days of postinfection; type: functional
# Mus musculus [21] = assay: Antimalarial effect against trophozoite-induced Plasmodium berghei in mice (Mus musculus) after subcutaneous administration dose of 10 mg/kg; 1 survived after 60 days of post infection; type: functional
# Mus musculus [22] = assay: Antimalarial effect against trophozoite-induced Plasmodium berghei in mice (Mus musculus) after subcutaneous administration dose of 20 mg/kg; 3 survived after 60 days of post infection; type: functional
Structure (SMILES),SD90 (Mus musculus [1]),"pIC50 (L1210 [8]; Mus musculus, L1210, 48 h)",pIC50 (L1210 [8]),Delta MST (Plasmodium berghei [9]),Delta MST (Plasmodium berghei [12]),Delta MST (Mus musculus [14]),Delta MST (Plasmodium berghei [17]),Delta MST (Plasmodium berghei [18]),further results
CC(=O)O.Nc1nc(N)c2cc(CNc3cc(Cl)cc(Cl)c3)ccc2n1.O.O,51 mg/kg/day,6.92,7.13,–,–,–,–,–,Delta MST (Mus musculus [2]): 13.7 days; Delta MST (Mus musculus [3]): 0.7 days; Delta MST (Mus musculus [4]): 0.3 days; Delta MST (Mus musculus [5]): 6.9 days and 4.7 days; Delta MST (Mus musculus [6]): 12.9 days and 6.9 days; Delta MST (Mus musculus [7]): 0.3 days
CC(=O)O.COc1cc(NCc2ccc3nc(N)nc(N)c3c2C)cc(OC)c1OC.O,0.44 mg/kg/day,7.96,7.70,12 days and 11.5 days and 7.1 days,14.7 days,–,–,–,Delta MST (Mus musculus [10]): 16.3 days and 14.7 days; Delta MST (Plasmodium berghei [11]): 30.8 days
CC(=O)O.Nc1nc(N)c2c(Cl)c(CNc3cccc(Br)c3)ccc2n1.O,–,8.68,–,–,–,1.5 days,–,–,pIC50 (L1210 [13]): 8.66; Delta MST (Mus musculus [3]; 40 mg/kg): 11.3 days and 11.5 days and 11.7 days; Delta MST (Mus musculus [4]; 10 mg/kg): 7.3 days and 7.5 days and 4.7 days; Delta MST (Mus musculus [7]; 20 mg/kg): 8.5 days and 8.3 days; Delta MST (Mus musculus [15]): 4.7 days
CC(=O)O.Nc1nc(N)c2cc(CN(N=O)c3ccc(Cl)c(Cl)c3)ccc2n1.O,0.25 mg/kg/day,7.40,7.15,6.7 days and 6.8 days,–,–,2 days,3.7 days and 4 days,Delta MST (Mus musculus [16]): 22.8 days; Delta MST (Plasmodium berghei [11]; 80 mg/kg): 12.3 days and 12 days; Delta MST (Plasmodium berghei [12]; 40 mg/kg): 9.9 days and 9.8 days; Delta MST (Mus musculus [19]): 28.7 days
Cc1c(CN(N=O)c2ccc(Cl)c(Cl)c2)ccc2nc(N)nc(N)c12,1.15 mg/kg/day,7.15,7.00,–,–,4.1 days,–,–,Delta MST (Mus musculus [20]): 21.7 days and 24.9 days; Delta MST (Plasmodium berghei [17]; 5 mg/kg): 9.9 days and 10.5 days; Delta MST (Mus musculus [21]): 12 days and 11.9 days
Cc1c(CN(C=O)c2ccc(Cl)c(Cl)c2)ccc2nc(N)nc(N)c12,–,7.68,7.59,9.9 days and 9.4 days,29.9 days,–,5.3 days,7.7 days and 5.3 days and 3.9 days,Delta MST (Mus musculus [22]): 9.9 days
